# ChEMBL document CHEMBL3864175, “Sulfonamides as Selective NaV1.7 Inhibitors: Optimizing Potency and Pharmacokinetics to Enable in Vivo Target Engagement” (ACS Med Chem Lett, 2016)
# Key:
# [1] = test system: Mus musculus; assay: Toxicity in C57BL/6 mouse assessed as reduction in locomotor activity at 5 to 60 mg/kg, po measured after 4 hrs by open field movement assay; format: organism-based; conditions: in vivo
# [2] = Ratio of drug level in brain to plasma in C57BL/6 mouse; format: ADME; conditions: read-out: BPR
# [3] = Apparent permeability in MDCK cells; format: ADME, cell-based, Canis lupus familiaris; conditions: dog
# In short: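 Apparent permeability measured in parental MDCK cells.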
# [4] = Volume of distribution at steady state in rat at 0.5 mg/kg, iv by LC-MS/MS analysis; format: ADME, organism-based; conditions: in vivo, read-out: Vdss
# In short: (§1)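 Male rats, n = 2 per group, dosed intravenously at 0.5 mg/kg as a solution in 100% DMSO. Unbound clearance is derived from total clearance.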
# [5] = Clearance in dog at 0.5 mg/kg, iv by LC-MS/MS analysis; format: ADME, organism-based, Canis lupus familiaris; conditions: in vivo
# [6] = target: T1, Sodium channel protein type 5 subunit alpha (Homo sapiens, UniProt Q14524); assay: Inhibition of human Nav1.5 expressed in HEK293 cells assessed as inhibition of sodium current at holding potential of -125 mV measured for 3 to 5 mins by whole cell voltage clamp method; format: cell-based
# T1 sequence (Q14524 whole entry): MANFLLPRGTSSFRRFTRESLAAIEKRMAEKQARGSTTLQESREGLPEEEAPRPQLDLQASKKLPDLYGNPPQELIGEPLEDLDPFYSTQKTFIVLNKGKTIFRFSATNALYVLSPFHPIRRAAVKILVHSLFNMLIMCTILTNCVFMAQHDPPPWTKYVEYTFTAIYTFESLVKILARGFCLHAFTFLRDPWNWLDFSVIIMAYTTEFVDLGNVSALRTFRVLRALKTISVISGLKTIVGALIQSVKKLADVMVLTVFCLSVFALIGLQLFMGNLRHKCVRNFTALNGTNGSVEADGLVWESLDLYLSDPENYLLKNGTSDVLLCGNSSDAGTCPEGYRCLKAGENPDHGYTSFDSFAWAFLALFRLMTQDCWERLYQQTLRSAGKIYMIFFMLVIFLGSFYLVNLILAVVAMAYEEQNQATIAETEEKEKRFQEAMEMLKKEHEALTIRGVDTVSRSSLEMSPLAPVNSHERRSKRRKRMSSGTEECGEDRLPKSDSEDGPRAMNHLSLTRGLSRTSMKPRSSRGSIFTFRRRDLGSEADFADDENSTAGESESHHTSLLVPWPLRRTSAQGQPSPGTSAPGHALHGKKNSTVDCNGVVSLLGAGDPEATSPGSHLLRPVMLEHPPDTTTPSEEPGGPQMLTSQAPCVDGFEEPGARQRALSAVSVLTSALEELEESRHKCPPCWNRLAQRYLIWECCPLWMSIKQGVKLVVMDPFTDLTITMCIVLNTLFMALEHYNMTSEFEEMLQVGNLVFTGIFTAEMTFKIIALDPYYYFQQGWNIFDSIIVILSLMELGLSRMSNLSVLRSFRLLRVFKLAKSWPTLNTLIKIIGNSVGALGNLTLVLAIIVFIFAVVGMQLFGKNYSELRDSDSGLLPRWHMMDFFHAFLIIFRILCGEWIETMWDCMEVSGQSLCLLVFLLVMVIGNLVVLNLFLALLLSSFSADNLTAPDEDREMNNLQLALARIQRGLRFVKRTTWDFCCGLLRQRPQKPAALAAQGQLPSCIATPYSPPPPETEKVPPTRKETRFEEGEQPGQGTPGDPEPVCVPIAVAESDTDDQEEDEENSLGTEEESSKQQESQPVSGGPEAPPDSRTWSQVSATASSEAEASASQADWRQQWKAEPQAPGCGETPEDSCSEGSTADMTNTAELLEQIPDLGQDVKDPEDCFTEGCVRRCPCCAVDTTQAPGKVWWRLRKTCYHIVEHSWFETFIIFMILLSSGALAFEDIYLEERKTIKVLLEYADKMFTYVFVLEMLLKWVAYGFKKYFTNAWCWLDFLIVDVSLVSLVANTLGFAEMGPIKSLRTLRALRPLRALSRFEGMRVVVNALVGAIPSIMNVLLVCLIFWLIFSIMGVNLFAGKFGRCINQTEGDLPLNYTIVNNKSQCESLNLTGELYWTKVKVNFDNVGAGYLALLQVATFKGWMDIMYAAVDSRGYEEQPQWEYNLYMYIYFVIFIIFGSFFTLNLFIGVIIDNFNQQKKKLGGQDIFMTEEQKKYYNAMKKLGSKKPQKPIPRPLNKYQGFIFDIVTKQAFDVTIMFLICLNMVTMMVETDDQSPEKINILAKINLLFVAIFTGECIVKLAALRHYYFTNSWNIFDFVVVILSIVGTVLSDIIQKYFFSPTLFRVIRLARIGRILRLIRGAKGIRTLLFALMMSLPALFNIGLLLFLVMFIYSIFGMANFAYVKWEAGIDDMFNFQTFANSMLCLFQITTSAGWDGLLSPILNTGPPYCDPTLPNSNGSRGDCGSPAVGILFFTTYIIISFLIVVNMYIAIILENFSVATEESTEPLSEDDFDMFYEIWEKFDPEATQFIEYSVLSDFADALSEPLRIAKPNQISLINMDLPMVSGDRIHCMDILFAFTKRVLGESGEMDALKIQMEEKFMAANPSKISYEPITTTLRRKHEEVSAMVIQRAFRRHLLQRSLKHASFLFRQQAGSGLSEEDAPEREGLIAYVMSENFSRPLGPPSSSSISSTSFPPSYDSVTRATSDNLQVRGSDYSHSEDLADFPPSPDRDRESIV
# [7] = Cmax in dog at 1.7 mg/kg, po by LC-MS/MS analysis; format: ADME, organism-based, Canis lupus familiaris; set-up: dose 1.7 mg/kg, route oral; conditions: in vivo
# In short: (§2)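 Dogs given a 1.7 mg/kg oral dose as a solution in 30% HPBCD/70% water/KOH at pH = 10; plasma parameters derived from this oral dosing, with the iv dose at 0.5 mg/kg in the same vehicle.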
# [8] = Tmax in rat at 10 mg/kg, po by LC-MS/MS analysis; format: ADME, organism-based; conditions: in vivo
# In short: (§3)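 Rats dosed orally at 10 mg/kg as a solution in 30% HPBCD/70% water, brought to pH 10 with KOH.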
# [9] = Drug excretion in bile duct cannulated Sprague-Dawley rat feces assessed as parent compound at 1 mg/kg, iv administered through catheter measured up to 24 hrs by LC-MS/MS analysis; format: ADME, organism-based; conditions: faeces, read-out: Drug excretion
# [10] = Oral bioavailability in rat at 10 mg/kg by LC-MS/MS analysis; format: ADME, organism-based; conditions: in vivo; in short: as §3
# [11] = Dissociation constant, pKa of the compound at pH 1.7 to 11.2 by capillary electrophoresis method; format: physicochemical
# In short: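 pKa values calculated from capillary electrophoresis data collected over pH 1.7 to 11.2.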
# [12] = Oral bioavailability in dog at 1.7 mg/kg by LC-MS/MS analysis; format: ADME, organism-based, Canis lupus familiaris; conditions: in vivo; in short: as §2
# [13] = target: Sodium channel protein type 9 subunit alpha (Mus musculus, UniProt Q62205); assay: Inhibition of 20% inactivated Nav1.7 in C57BL/6 mouse DRG neurons assessed as inhibition of sodium currents in presence of TTX by whole cell patch clamp assay
# In short: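 Electrophysiology of TTX-sensitive sodium channels recorded from the cell bodies of sensory neurons freshly dissociated from mouse dorsal root ganglia.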
# [14] = Half life in rat at 0.5 mg/kg, iv by LC-MS/MS analysis; format: ADME, organism-based; conditions: in vivo; in short: as §1
# [15] = target: T1, Sodium channel protein type 5 subunit alpha; assay: Inhibition of 20% inactivated human Nav1.5 expressed in HEK293 cells assessed as inhibition of peak inward current by whole cell patch clamp method; format: cell-based
# [16] = target: Sodium channel protein type 4 subunit alpha (Homo sapiens, UniProt P35499); assay: Inhibition of 20% inactivated human Nav1.4 expressed in HEK293 cells assessed as inhibition of peak inward current by whole cell patch clamp method; format: cell-based
# Sequence of Sodium channel protein type 4 subunit alpha (P35499 whole entry): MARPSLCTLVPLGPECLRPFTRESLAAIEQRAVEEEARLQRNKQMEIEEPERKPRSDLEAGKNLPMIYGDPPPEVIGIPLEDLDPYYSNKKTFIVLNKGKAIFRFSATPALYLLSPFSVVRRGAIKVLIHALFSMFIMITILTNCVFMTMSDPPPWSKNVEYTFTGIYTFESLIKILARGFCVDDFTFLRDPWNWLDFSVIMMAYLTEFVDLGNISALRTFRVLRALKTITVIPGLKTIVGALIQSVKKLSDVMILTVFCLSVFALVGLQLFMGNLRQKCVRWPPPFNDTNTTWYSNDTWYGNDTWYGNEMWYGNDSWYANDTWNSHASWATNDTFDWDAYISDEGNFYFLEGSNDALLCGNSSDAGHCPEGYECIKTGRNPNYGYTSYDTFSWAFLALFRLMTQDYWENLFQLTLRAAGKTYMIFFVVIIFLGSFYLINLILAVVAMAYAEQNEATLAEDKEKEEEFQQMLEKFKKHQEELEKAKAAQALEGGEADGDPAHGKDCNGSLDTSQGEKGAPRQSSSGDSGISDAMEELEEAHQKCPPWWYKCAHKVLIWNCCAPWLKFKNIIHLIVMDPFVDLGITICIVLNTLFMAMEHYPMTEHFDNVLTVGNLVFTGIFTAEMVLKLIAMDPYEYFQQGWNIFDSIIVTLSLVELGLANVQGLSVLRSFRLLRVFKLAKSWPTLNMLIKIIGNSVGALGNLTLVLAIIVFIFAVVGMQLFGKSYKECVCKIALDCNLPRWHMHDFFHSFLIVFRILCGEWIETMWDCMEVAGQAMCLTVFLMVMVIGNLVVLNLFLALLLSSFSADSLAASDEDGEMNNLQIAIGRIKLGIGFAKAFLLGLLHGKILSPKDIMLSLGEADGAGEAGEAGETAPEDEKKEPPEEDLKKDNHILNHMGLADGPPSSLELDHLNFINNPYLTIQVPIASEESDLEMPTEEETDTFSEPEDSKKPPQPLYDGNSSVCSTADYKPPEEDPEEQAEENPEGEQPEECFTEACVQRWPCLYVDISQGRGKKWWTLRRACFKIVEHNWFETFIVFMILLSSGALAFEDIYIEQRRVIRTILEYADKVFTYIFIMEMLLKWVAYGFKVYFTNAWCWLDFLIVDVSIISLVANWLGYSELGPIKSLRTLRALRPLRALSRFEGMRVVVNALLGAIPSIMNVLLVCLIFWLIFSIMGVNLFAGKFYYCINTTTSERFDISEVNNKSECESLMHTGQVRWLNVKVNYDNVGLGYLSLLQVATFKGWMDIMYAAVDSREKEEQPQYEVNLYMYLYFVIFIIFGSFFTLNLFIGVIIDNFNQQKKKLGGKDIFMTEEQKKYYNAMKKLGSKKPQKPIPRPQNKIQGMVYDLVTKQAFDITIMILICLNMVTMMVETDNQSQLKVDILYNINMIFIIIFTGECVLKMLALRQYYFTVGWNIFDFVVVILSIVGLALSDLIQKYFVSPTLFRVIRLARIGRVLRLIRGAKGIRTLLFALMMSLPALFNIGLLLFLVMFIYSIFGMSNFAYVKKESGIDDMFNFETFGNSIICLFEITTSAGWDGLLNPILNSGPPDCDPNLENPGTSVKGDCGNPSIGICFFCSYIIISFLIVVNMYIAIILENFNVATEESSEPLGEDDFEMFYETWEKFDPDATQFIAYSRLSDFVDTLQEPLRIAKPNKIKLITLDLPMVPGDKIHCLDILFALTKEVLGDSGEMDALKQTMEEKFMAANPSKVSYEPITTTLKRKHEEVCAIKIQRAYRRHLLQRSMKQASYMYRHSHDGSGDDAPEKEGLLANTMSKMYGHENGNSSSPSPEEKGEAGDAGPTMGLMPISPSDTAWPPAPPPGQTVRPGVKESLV
# [17] = Unbound plasma concentration in histamine induced C57BL/6 mouse model of scratching at 20 mg/kg, po pretreated for 120 mins followed by histamine-challenge measured after 30 mins; format: ADME, organism-based; conditions: in vivo, 0.5 h
# In short: (§4)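 Male C57BL/6 mice dosed orally 120 min before intradermal histamine. Scratching bouts counted over 30 min and compared with vehicle by one-way ANOVA with Dunnett's test. Total and unbound plasma levels taken 30 min after histamine.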
# [18] = Total plasma concentration in histamine induced C57BL/6 mouse model of scratching at 60 mg/kg, po pretreated for 120 mins followed by histamine-challenge measured after 30 mins; format: ADME, organism-based; in short: as §4
# [19] = Volume of distribution at steady state in dog at 0.5 mg/kg, iv by LC-MS/MS analysis; format: ADME, organism-based, Canis lupus familiaris; conditions: in vivo
# In short: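 Dogs dosed intravenously at 0.5 mg/kg in 30% HPBCD/70% water, brought to pH 10 with KOH.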
smiles,measurement,setting,value
COc1cc(C(F)(F)F)ccc1-c1ncnc2cc(S(=O)(=O)Nc3nccs3)ccc12,Activity,[1],Non-Toxic
same,Kp,[2],0.008
same,Papp,[3],31 ×10⁻⁶ cm/s
same,Vd,[4],1.5 L
same,clearance,[5],0.217 mL/min/kg
same,IC50,[6],> 30 µM
same,Cmax,[7],8 µM
same,Tmax,[8],1.7 h
same,dose excreted at 24 h,[9],0.6%
same,bioavailability,[10],100%
same,pKa,[11],6.5
same,bioavailability,[12],53%
same,IC50,[13],0.13 µM
same,half-life,[14],1.9 h
same,IC50,[15],16 µM
same,IC50,[16],17 µM
same,Cp(f),[17],0.76 µM
same,concentration at 0.5 h,[18],150 µM
same,Vd,[19],0.31 L/kg
